Bioassay records as filed in PubChem BioAssay.
The list is not random: actives were taken first. Their share in the collection is about 4%.
Cardio protect: protects H9c2 cardiomyocytes from peroxide injury; protection from H2O2 cell death, % at 20 µM; 360,000 compounds, 0.63% hits; H2O2 injury protection, ATPLite, 2 h;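 active = compounds giving at least 50% protection of heart cells from peroxide-induced death in the single-dose screen, raw or plate-pattern-corrected value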;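 note: 0% = DMSO wells with peroxide and 100% = DMSO wells without peroxide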
iPSC survival up: increases survival of single human iPS cells | hiPSC single-cell survival, ATPlite luminescence; 100% = ROCK inhibitor wells, 0% = DMSO | survival enhancement, % at 20 µM | 360,000 compounds, 0.044% hits | AID 602274; in the data active = survival enhancement above about 18%;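 note: cells exposed to compounds for 16 hours before the ATP read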
SENP1 FRET inh: blocks the human SENP1 SUMO protease catalytic domain | Q9P0U3 | recombinant SENP1 catalytic domain, CyPet-SUMO1-YPet FRET cleavage | inhibition, % at 10 µM | 360,000 compounds, 0.21% hits | AID 624204;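 active = inhibition at least 30% at 10 µM, raw YFP signal under a set limit, fluorescence ratio 0.5 to 1.5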;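 note: 0% = enzyme with DMSO and 100% = no enzyme wells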
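System: Recombinant human SENP1 catalytic domain, His6-tagged | Incubation: Enzyme reaction for 50 min at room temperature, dark | Medium: Tris pH 8 with BME, BSA, NP40 and catalase | Also added: 25 nM SUMO1 FRET substrate | Compound: 10 µM single point, 0.5% DMSO | Measured by: FRET fluorescence in CFP and YFP emission channels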
FAS-TE inh: inhibitors of human fatty acid synthase thioesterase domain; inhibition, % at 15 µM; recombinant FAS-TE, OMFH fluorogenic substrate, fluorescence endpoint; 360,000 compounds, 0.67% hits; P49327;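 active = compounds whose normalised, plate-corrected inhibition of enzyme fluorescence in the single-dose primary screen is 50% or more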;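 note: 0% = DMSO with enzyme and 100% = substrate without enzyme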
NR3A LBD binder: NR3A (human) ligand-binding domain modulation. AID 1259313. NR3A LBD differential scanning fluorimetry, Tm shift; 0% = protein alone, 100% = glycine-bound protein. Tm shift relative to glycine control, % at 25 µM. 340,000 compounds, 2.5% hits;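 active = melting temperature shift of at least 10% of the positive control shift, at one fixed dose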
Arr AP2 block: human beta-arrestin and AP2 interaction inhibition | inhibition, % at 10 µM | FITC-arrestin peptide / GST-AP2 beads, flow cytometry; AP2 beta2 appendage carries R879A mutation | AID 504490 | 340,000 compounds, 0.31% hits;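 active = inhibition above a set limit, near 3 SD of compounds lacking own fluorescence, cut at about 54% in these data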;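 note: plate controls were DMSO wells for no effect and 5 µM unlabelled arrestin peptide for full effect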
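Material – AP2 appendage R879A on GSH beads · Buffer or medium – PBS with 0.05% Tween 20 and 0.1% BSA · Probe or stimulus – fluorescein-tagged arrestin peptide at 50 nM final · Incubation – compound with beads 12 min RT, then probe 1 h RT · Detection – high-throughput flow cytometry of beads, ex 488, em 535 nm · Evaluation – percent response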
Starred values were filed as active, the others as inactive.

What do the screens show for `Cc1cc(F)ccc1C(O)c1ncc(-c2cccc(OCc3ccccc3)c2)[nH]1` (configuration not stated)?
Cardio protect: -14; iPSC survival up: 0; SENP1 FRET inh: 1; FAS-TE inh: 13

What do the screens show for `Cc1ccc(-n2c(C)cc(C(=O)CN3CCOCC3)c2C)cc1C`?
Cardio protect: 0; iPSC survival up: 3; SENP1 FRET inh: -1; FAS-TE inh: -2; NR3A LBD binder: 18*; Arr AP2 block: -9

What do the screens show for `CC(C)[C@@H](CO)N(C)S(=O)(=O)c1ccccc1Br`?
Cardio protect: 0; iPSC survival up: 1; SENP1 FRET inh: 2; FAS-TE inh: -10; NR3A LBD binder: 11*; Arr AP2 block: 1

How did CCCc1nc2ccc(Cl)cn2c1Cc1ccccc1 do in these assays?
Cardio protect: -5; iPSC survival up: -1; SENP1 FRET inh: -19; FAS-TE inh: 0

How did COc1cc(NC(=O)CSc2nc3ccccc3c(=O)n2C)ccc1NC(=O)c1ccco1 do in these assays?
Cardio protect: -6; iPSC survival up: -4; SENP1 FRET inh: -1; FAS-TE inh: -7; NR3A LBD binder: 13*; Arr AP2 block: 12

How did O=C(OCc1ccc(COC(=O)c2ccc(O)cc2)cc1)c1ccc(O)cc1 do in these assays?
Cardio protect: 1; iPSC survival up: -1; SENP1 FRET inh: 1; FAS-TE inh: 21; NR3A LBD binder: 21*; Arr AP2 block: 12

What do the screens show for `COc1ccc(OC)c(C(O)c2ncc(-c3cccc4ccccc34)[nH]2)c1` (configuration not stated)?
Cardio protect: 2; iPSC survival up: 0; SENP1 FRET inh: 1; FAS-TE inh: -3

Results for CCOC(=O)C1=C(C)OC(N)=C(C#N)C1c1ccsc1 (configuration not stated) ?
Cardio protect: 3; iPSC survival up: 4; SENP1 FRET inh: -3; FAS-TE inh: -6; NR3A LBD binder: 11*; Arr AP2 block: -1

Results for COc1ccc(Cc2nc3ccccc3n2CC(=O)N/N=C/c2ccc(C)cc2O)cc1OC ?
Cardio protect: 52*; iPSC survival up: -1; SENP1 FRET inh: -5; FAS-TE inh: -8; NR3A LBD binder: -6; Arr AP2 block: -2

Results for CC(=O)Nc1cccc(/C(C)=N/NC(=O)c2cccs2)c1 ?
Cardio protect: 59*; iPSC survival up: -1; SENP1 FRET inh: 2; FAS-TE inh: -6; NR3A LBD binder: -2; Arr AP2 block: 24

What do the screens show for `CCOC(=O)c1c(C)nc2c(c1-c1ccccc1)C(=O)c1ccccc1-2`?
Cardio protect: 18; iPSC survival up: -3; SENP1 FRET inh: 1; FAS-TE inh: 22; NR3A LBD binder: 0; Arr AP2 block: 1

What do the screens show for `COc1cc(/C=C/C(=O)CC(=O)/C=C/c2ccc(O)c(OC)c2)ccc1O`?
Cardio protect: 75*; iPSC survival up: -4; SENP1 FRET inh: -29; FAS-TE inh: 8; NR3A LBD binder: 24*; Arr AP2 block: 39

What do the screens show for `CCOc1ccccc1N1CCN(C(=O)c2ccc(S(=O)(=O)Nc3ccccc3)cc2)CC1`?
Cardio protect: -1; iPSC survival up: 0; SENP1 FRET inh: 0; FAS-TE inh: 17; NR3A LBD binder: -16; Arr AP2 block: 0

How did CC(=O)Nc1ccc(S(=O)(=O)NCC2CCC(C(=O)NCCCN(C)Cc3ccccc3)CC2)cc1 (configuration not stated) do in these assays?
Cardio protect: 0; iPSC survival up: 0; SENP1 FRET inh: 3; FAS-TE inh: -2; NR3A LBD binder: 15*; Arr AP2 block: -19

How did CCOc1cccc(-c2c(C(=O)N/N=C/c3ccc(C)s3)nnn2-c2nonc2N)c1 do in these assays?
Cardio protect: 11; iPSC survival up: -1; SENP1 FRET inh: -2; FAS-TE inh: 10; NR3A LBD binder: 21*; Arr AP2 block: -17

Results for COc1ccc(-c2cc(C(=O)NNC(=O)c3csc(N4CCOCC4)n3)c3ccccc3n2)cc1OC ?
Cardio protect: 44; iPSC survival up: 0; SENP1 FRET inh: -2; FAS-TE inh: 2; NR3A LBD binder: -5; Arr AP2 block: 6

How did Cc1ccc(O)c(NC(=O)c2cc(-c3ccc(F)cc3)on2)c1 do in these assays?
Cardio protect: -3; iPSC survival up: 2; SENP1 FRET inh: 0; FAS-TE inh: -3; NR3A LBD binder: 217*; Arr AP2 block: -16

Results for O=C(COC(=O)Cc1c[nH]c2ccccc12)Nc1cccc(Br)c1 ?
Cardio protect: -2; iPSC survival up: -4; SENP1 FRET inh: 2; FAS-TE inh: 20

Results for O=C1S/C(=C\c2ccccn2)C(=O)N1Cc1ccccc1F ?
Cardio protect: 5; iPSC survival up: 0; SENP1 FRET inh: -1; FAS-TE inh: -6; NR3A LBD binder: 13*; Arr AP2 block: 1

Results for O=C1OCCN1C(=O)[C@H]1[C@H](c2ccc([N+](=O)[O-])cc2)C(c2cccc(Cl)c2)=NN1c1ccccc1 ?
Cardio protect: 27; iPSC survival up: 1; SENP1 FRET inh: -5; FAS-TE inh: 89*; NR3A LBD binder: 13*; Arr AP2 block: 7

Results for Cc1cc(C)c(-c2cc(NC(=O)COC(=O)c3ccc(NC(=O)CC#N)cc3)n(-c3ccccc3)n2)cc1C ?
Cardio protect: 8; iPSC survival up: 0; SENP1 FRET inh: -5; FAS-TE inh: 22; NR3A LBD binder: 27*; Arr AP2 block: -6

How did COc1ccc(-c2nnc(NC(=O)c3ccc4c(c3)OCCO4)o2)cc1 do in these assays?
Cardio protect: 23; iPSC survival up: 0; SENP1 FRET inh: 3; FAS-TE inh: 6; NR3A LBD binder: -1; Arr AP2 block: -5

What do the screens show for `CC(=O)C1=CCC(c2ccccc2)N(S(=O)(=O)c2ccccc2)C1` (configuration not stated)?
Cardio protect: 5; iPSC survival up: 1; SENP1 FRET inh: 2; FAS-TE inh: 6

Results for Fc1ccccc1Nc1nc2ccccc2o1 ?
Cardio protect: -13; iPSC survival up: 0; SENP1 FRET inh: 1; FAS-TE inh: 1; NR3A LBD binder: 34*; Arr AP2 block: 6

What do the screens show for `O=C(CN1C(=O)/C(=C2\SC(=S)N(CCS(=O)(=O)O)C2=O)c2ccccc21)Nc1cccc(Br)c1`?
Cardio protect: -1; iPSC survival up: 0; SENP1 FRET inh: 1; FAS-TE inh: 14; NR3A LBD binder: 12*; Arr AP2 block: 0

Results for Cc1c(Cl)cccc1NC(=O)Nc1cccnc1 ?
Cardio protect: 1; iPSC survival up: 0; SENP1 FRET inh: 1; FAS-TE inh: -4; NR3A LBD binder: -2; Arr AP2 block: -11

How did O=C(CNC(=O)c1cccc(F)c1)N/N=C/c1cc(Br)ccc1OC(=O)/C=C/c1ccco1 do in these assays?
Cardio protect: 57*; iPSC survival up: 3; SENP1 FRET inh: -42; FAS-TE inh: 46; NR3A LBD binder: -7; Arr AP2 block: -5
